Experimental findings from ChEMBL document CHEMBL1153932, “Hybrid alpha-bromoacryloylamido chalcones. Design, synthesis and biological evaluation” (Bioorg Med Chem Lett, 2009) are described below.

One data set relates to L1210. In words: Antiproliferative activity against mouse L1210 cells after 48 hrs by Coulter counting analysis. It is filed as functional, cell-based. The conditions noted are these: L1210, 48 h.
The next data set concerns FM3A. The experiment in a line: Antiproliferative activity against mouse FM3A cells after 48 hrs by Coulter counting analysis. Format: functional, cell-based.
In the next data set the test system is MOLT-4. In words: Antiproliferative activity against human MOLT4 cells after 48 hrs by Coulter counting analysis. Format: functional, cell-based. The conditions noted are these: MOLT-4, 48 h.
The subject of a further data set is CCRF-CEM. In words: Antiproliferative activity against human CEM cells after 48 hrs by Coulter counting analysis. Format: cell-based.
A further data set relates to HeLa. In words: Antiproliferative activity against human HeLa cells after 48 hrs by Coulter counting analysis. It is filed as functional, cell-based.
Data set [1] is described as follows: Inhibition of bovine brain tubulin polymerization. Also noted: species or system Bos taurus.
Data set [2] deals with K562. The experiment in a line: Antiproliferative activity against human K562 cells after 48 hrs by Coulter counting analysis. Format: functional, cell-based. Conditions: K562, 48 h.
In data set [3] the test system is K562. In words: Cell cycle arrest in human K562 cells assessed as accumulation at subG1 phase at IC75 after 72 hrs using propidium iodide staining by flow cytometry. It is filed as functional. Put shortly: (§1)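 K562 cells were cultured 72 h with or without compound, then stained with propidium iodide and analysed by flow cytometry. The proportions of cells in sub-G1, G0–G1, S and G2-M were read from DNA histograms and compared with untreated controls.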
(A flow cytometer gives signals particle by particle.)

For data set [4], the system named is K562. The experiment in a line: Cell cycle arrest in human K562 cells assessed as accumulation at G0-G1 phase at IC75 after 72 hrs using propidium iodide staining by flow cytometry. It is filed as functional. Put shortly:
as §1

Data set [5] has as its system K562. The experiment in a line: Cell cycle arrest in human K562 cells assessed as accumulation at S phase at IC75 after 72 hrs using propidium iodide staining by flow cytometry. It is filed as functional. In a few lines: as §1
Data set [6] concerns K562. In words: Cell cycle arrest in human K562 cells assessed as accumulation at G2-M phase at IC75 after 72 hrs using propidium iodide staining by flow cytometry. Format: functional. Put shortly:
as §1

A short description of data set [7]: Solubility of the compound. It is filed as physicochemical.
Data set [8] concerns K562. In words: Induction of apoptosis in human K562 cells assessed as phosphatidylserine externalization up to 3 uM after 24 hrs using annexin-V-FITC staining by flow cytometry. Format: functional, cell-based.
For data set [9], the system named is K562. In words: Induction of apoptosis in human K562 cells assessed as phosphatidylserine externalization up to 3 uM after 48 hrs using annexin-V-FITC staining by flow cytometry. Format: functional, cell-based.
The species named for the next data set is Bos taurus. In words: Displacement of [3H]colchicine from bovine brain tubulin at 50 uM. Background: Loss of bound radioactivity is the signal in a displacement assay; it reports binding, not function.
The test system of data set [10] is K562. In words: Induction of apoptosis in human K562 cells assessed as increase in mitochondrial mass at […] after 48 hrs using 10-N-nonyl acridine orange staining by flow cytometry. It is filed as functional, cell-based.
Data set [11] deals with K562. The experiment in a line: Induction of apoptosis in human K562 cells assessed as caspase 3 activation at 0.6 uM after 24 hrs by flow cytometry. Format: functional, cell-based. In a few lines:
(§2)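 K562 cells were treated with compound for 24 h and 48 h, then harvested. Cells were stained with a FITC-conjugated monoclonal antibody against the active fragment of human caspase-3 and analysed by flow cytometry against untreated controls.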

The test system of data set [12] is K562. The experiment in a line: Induction of apoptosis in human K562 cells assessed as caspase 3 activation at 0.6 uM after 48 hrs by flow cytometry. Format: functional, cell-based. Put shortly:
as §2

Data set [13] has as its system K562. In words: Induction of apoptosis in human K562 cells assessed as caspase 3 activation at 1.25 uM after 24 hrs by flow cytometry. It is filed as functional, cell-based. Put shortly: as §2
The test system of data set [14] is K562. The experiment in a line: Induction of apoptosis in human K562 cells assessed as caspase 3 activation at 1.25 uM after 48 hrs by flow cytometry. It is filed as functional, cell-based. In a few lines:
as §2

The subject of data set [15] is K562. In words: Induction of apoptosis in human K562 cells assessed as phosphatidylserine externalization at 0.2 uM after 3 days using annexin-V-FITC staining by flow cytometry. It is filed as functional, cell-based.

Calls of active or inactive are those of the source. The calls are words filed in the database; no cut-off is given here.

Usually IC50 stands for the concentration needed to halve the response being measured. Low readings indicate greater potency in that assay, high ones weaker potency in that assay. A word on the IC75: it is the point of the concentration-response curve where the effect stands at 75%. A higher IC75 goes with a need for much substance. On to `C=C(Br)C(=O)Nc1ccc(C(=O)/C=C/c2cccc(OC)c2OC)cc1`, for which the IC50 was 1100 nM in the data set with L1210; 550 nM with FM3A; 490 nM in the data set with MOLT-4; 710 nM with CCRF-CEM; 380 nM with HeLa; over 40000 nM in [1]. The IC75 in the data set with K562 [2] was determined as 640 nM. The Activity with K562 [3] is given as 48.4%; in the data set on K562 [4], 22.3%; in the data set with K562 [5], 15.2%; in the data set with K562 [6], 14.1%. Besides, in [7], the solubility entry is “Insoluble”.
Turning to `C=C(Br)C(=O)Nc1ccc(C(=O)/C=C/c2ccccc2)cc1`, the 50% inhibitory concentration (IC50) in the data set with L1210 is 880 nM; in the data set with FM3A, 690 nM; in the data set with MOLT-4, 500 nM; in the data set with CCRF-CEM, 1500 nM; with HeLa, 960 nM; in data set [1], over 40000 nM. In addition, the 75% effect concentration (IC75) in the data set with K562 [2] turned out to be 2770 nM. Further, the Activity came to 47.6% in the data set on K562 [3], 23% with K562 [4], 16.4% with K562 [5] and 13% in the data set with K562 [6]. Moreover, the solubility result in data set [7] was “Insoluble”.
Consider `C=C(Br)C(=O)Nc1ccc(/C=C/C(=O)c2ccc(Br)cc2)cc1`, for which the IC50 in the data set on L1210 is 620 nM; in the data set with FM3A, 1100 nM; in the data set with MOLT-4, 680 nM; with CCRF-CEM it was 990 nM; in the data set with HeLa, 1000 nM; in data set [1], over 40000 nM. This compound yielded a 75% effect concentration (IC75) with K562 [2] of 840 nM. The Activity is on record as 20.4% in the data set on K562 [3], 35.9% in the data set with K562 [4], 27.5% in the data set with K562 [5] and 16.2% with K562 [6]. The solubility result in [7] is listed as “Insoluble”.
Consider `C=C(Br)C(=O)Nc1ccc(C(=O)/C=C/c2ccc(N(C)C)cc2)cc1`, for which the IC50 in the data set with L1210 came to 1900 nM; with FM3A it was 2800 nM; with MOLT-4, 1300 nM; in the data set with CCRF-CEM, 1500 nM; with HeLa, 610 nM. Besides, the result with K562 [8] and with K562 [9] was Active.
For orientation: inhibition means the percentage by which the read-out fell short of the control. The low end stands for little suppression, the high end for strong suppression. `C=C(Br)C(=O)Nc1ccc(C(=O)/C=C/c2ccccc2OC)cc1`: the concentration for half-maximal inhibition (IC50) in the data set with L1210 was found to be 1700 nM; with FM3A, 370 nM; in the data set with MOLT-4, 240 nM; with CCRF-CEM, 580 nM; in the data set on HeLa, 1300 nM; in data set [1], 8300 nM. This compound yielded an inhibition in the data set listed under Bos taurus of 37%. Also, the IC75 with K562 [2] stood at 2940 nM. The Activity with K562 [3] came out at 83.4%; in the data set with K562 [4], 6.4%; with K562 [5] it was 6.3%; in the data set on K562 [6] it was 3.9%. Moreover, in data set [7], the solubility result is “Insoluble”.
For `C=C(Br)C(=O)Nc1ccc(/C=C/C(=O)c2ccc(OCC)cc2)cc1`, the IC50 in the data set on L1210 was 240 nM; with FM3A, 680 nM; in the data set on MOLT-4, 610 nM; with CCRF-CEM, 750 nM; in the data set with HeLa it was 750 nM; in data set [1], over 40000 nM. Further, the concentration for an effect of 75% (IC75) with K562 [2] amounted to 850 nM. Besides, the Activity in the data set with K562 [3] is reported as 52.3%; in the data set on K562 [4] it was 16.5%; with K562 [5], 19.6%; with K562 [6] it was 11.6%. Moreover, the result with K562 [10], with K562 [11], in the data set with K562 [12], in the data set with K562 [13] and in the data set with K562 [14] was Active. The solubility entry in data set [7] was “Insoluble”.
As to `C=C(Br)C(=O)Nc1ccc(/C=C/C(=O)c2cccs2)cc1`, the concentration for half-maximal inhibition (IC50) in the data set with L1210 was 250 nM; in the data set with FM3A, 520 nM; in the data set with MOLT-4, 550 nM; with CCRF-CEM it was 730 nM; with HeLa it was 340 nM; in data set [1] it was over 40000 nM. In the data set with K562 [2], this compound yielded an IC75 of 820 nM. Besides, the Activity in the data set with K562 [3] came out at 42.8%; with K562 [4] it was 17%; in the data set with K562 [5], 23.2%; with K562 [6] it was 17%. In addition, in data set [7], the solubility result is given as “Insoluble”.
Regarding `C=C(Br)C(=O)Nc1ccc(C(=O)/C=C/c2ccc(OC)c(OC)c2OC)cc1`, the IC50 is 630 nM in the data set with L1210; 530 nM in the data set on FM3A; 680 nM with MOLT-4; 840 nM in the data set with CCRF-CEM; 510 nM in the data set on HeLa; over 40000 nM in data set [1]. The same compound registered an IC50 in the data set with K562 [2] of 200 nM. The compound further yielded an IC75 with K562 [2] of 710 nM. The Activity in the data set on K562 [3] was determined as 57.8%; with K562 [4], 13.7%; with K562 [5], 14.9%; in the data set with K562 [6], 13.6%. In the data set on K562 [15], the result was Active. The solubility result in data set [7] was “Insoluble”.
On to `C=C(Br)C(=O)Nc1ccc(C(=O)/C=C/c2ccc(OC)cc2)cc1`, for which the IC50 in the data set on L1210 was 900 nM; in the data set with FM3A it was 1000 nM; in the data set on MOLT-4, 610 nM; in the data set with CCRF-CEM, 1100 nM; with HeLa it was 310 nM; in data set [1] it was over 40000 nM. This compound also gave a 75% effect concentration (IC75) with K562 [2] of 1140 nM. Further, the Activity is listed as 68.2% in the data set on K562 [3], 11% in the data set on K562 [4], 11.6% in the data set on K562 [5] and 9.2% in the data set on K562 [6]. Also, the solubility result in data set [7] is “Insoluble”.
